Measured values from different studies.
Compare with care: the assays were run in different laboratories.
Target: Mitogen-activated protein kinase kinase kinase 11 (MAP3K11, Homo sapiens, UniProt Q16584)

SMILES	observed	mode	method	tested at	endpoint	result
C[C@H]1CCN(c2nccc(-c3cnn4ncccc34)n2)C1	binding	–	–	1 µM	remaining binding	93%
COc1cc2ncnc(Nc3ccc(F)c(Cl)c3)c2cc1OCCCN1CCOCC1	cell-free assay	–	–	0.5 µM	remaining signal	102%
N#Cc1ccc(Nc2ccc3[nH]c(=O)[nH]c3c2)c(Cl)c1	cell-free assay	–	competition with immobilised ligand	1 µM	remaining binding	100%
COc1ccc(COc2ccc(Cc3cnc(N)nc3N)cc2OC)cc1	cell-free assay	–	–	0.5 µM	remaining signal	101%
Cc1ccc(C(=O)NCc2ccsc2)cc1C#Cc1cn(C(C)C)c2ncnc(N)c12	enzyme activity	inhibitor	–	1 µM	activity vs control	8%
CN(C)c1ncnc(-c2ccc3nc(Nc4cc(CN5CCN(C(=O)CC(F)(F)F)CC5)ccn4)[nH]c3c2)c1Cl	cell-free assay	–	competition with immobilised ligand	1 µM	remaining binding	100%
O=C(NCCCNc1nc(Nc2cccc(NC(=O)N3CCCC3)c2)ncc1I)c1cccs1	enzyme activity	inhibitor	radiometric	1 µM	remaining activity	1%
CC(C)(O)c1cncc(-c2nc3ccc(F)cc3n2C2CC2)c1	cell-free assay	–	competition with immobilised ligand	1 µM	remaining binding	100%
Cc1nn(CC(F)(F)F)cc1Nc1nccc(NCCc2cnc[nH]2)n1	enzyme activity	inhibitor	radiometric	1 µM	remaining activity	94%
CN1CC(Oc2cnc(C#N)cc2-c2ccn3nc(NC(=O)C4CC4)cc3c2)C1	enzyme activity	inhibitor	–	1 µM	inhibition	5%
NS(=O)(=O)c1ccc(CNc2nc(Nc3cccc(CN4CCOCC4)c3)ncc2Br)cc1	enzyme activity	inhibitor	radiometric	1 µM	remaining activity	34%
O=C1Nc2ccc(Cl)cc2C1=Cc1cc(Cl)c(O)c(Cl)c1	cell-free assay	–	–	0.5 µM	remaining signal	60.4%
O=C(NCCCNc1nc(Nc2cccc(NC(=O)N3CCCC3)c2)ncc1Br)C1CCC1	enzyme activity	inhibitor	radiometric	1 µM	remaining activity	-3%
COc1cc(Nc2cnc(C#N)c(O[C@H](C)CN(C)C)n2)ncc1-c1cnn(C)c1	enzyme activity	inhibitor	radiometric	1 µM	remaining activity	68%
CCOCCn1cc(C(=O)Nc2ccc(-n3nc(-c4cccnc4)cc3C(F)(F)F)cn2)ccc1=O	cell-free assay	–	competition with immobilised ligand	1 µM	remaining binding	100%
Cc1nn(CC(F)(F)F)cc1Nc1ncc(C2CC2)c(NCCCNC(=O)C2CCC2)n1	enzyme activity	inhibitor	radiometric	1 µM	remaining activity	94%
CCC(=O)N[C@@H]1CC[C@H](C(=O)N(C)c2ccc(-c3nc4ccccc4o3)cc2)C1	cell-free assay	–	competition with immobilised ligand	1 µM	remaining binding	100%
Cc1nn(CC(F)(F)F)cc1Nc1nccc(NCCCNC(=O)C2CCC2)n1	enzyme activity	inhibitor	radiometric	1 µM	remaining activity	106%
